In ChEMBL document CHEMBL6121049, “Discovery of Orally Available Prodrugs of Itaconate and Derivatives” (J Med Chem, 2025):
Calls of active or inactive are those of the source. The rule behind the calls is not given here.

What was measured:
[1] = Prodrug conversion in C57BL6 mouse plasma assessed as itaconic acid Tmax at 100 mg/kg, po measured after 24 hrs by LC-MS/MS analysis; format: ADME, organism-based; settings: in vivo
Method in brief: (§1)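 C57BL6 mice, 25–30 g, 8.5 weeks old, given 100 mg/kg (IA or 4-MI equivalent) orally in 10% DMSO/80% PEG/10% HBS, freshly prepared; killed at 0.25–24 h, n = 3 per time point; acidified plasma and stabilized skin homogenates, methanol precipitation with internal standards, LC-MS/MS (orbitrap); PK parameters as mean ± SEM.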

[2] = Metabolic stability in mouse skin homogenate assessed as compound remaining at 10 uM measured after 1 hrs by LC-MS analysis; format: ADME, tissue-based, Skin of body; settings: tissue homogenate
[3] = Metabolic stability in human skin homogenate assessed as compound remaining at 10 uM measured after 1 hrs by LC-MS analysis; format: ADME, tissue-based, Skin of body; settings: tissue homogenate
[4] = Prodrug conversion in C57BL6 mouse plasma assessed as itaconic acid Cmax at 100 mg/kg, po measured after 24 hrs by LC-MS/MS analysis; format: ADME, organism-based; settings: in vivo; method in brief: as §1
[5] = Immunomodulatory activity in NHEK cells assessed as inhibition of IL-6 mRNA expression at 100 uM preincubated for 2 days and measured after 24 hrs by TaqMan RTPCR analysis; format: functional; settings: Homo sapiens, 48 h, time 2 day
[6] = Permeability of the compound at pH 7.4 incubated for 4 hrs by PAMPA-GIT assay; format: ADME; settings: pH 7.4, 4 h
Method in brief: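 PAMPA-GIT sandwich: acceptor filter coated with GIT-0 lipid; donor holds 10 μM compound in pH 7.4 buffer with 0.2% DMSO, acceptor pH 7.4 sink buffer; 4 h at room temperature; both compartments sampled by LC-MS/MS; effective permeability Pe calculated with membrane retention correction.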

[7] = Chemical stability in pH 7.4 assessed as compound remaining at 10 uM measured after 1 hrs by LC-MS/MS analysis; format: physicochemical; settings: buffer, pH 7.4, 1 h
Method in brief: (§2)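 Compounds incubated in buffers at pH 1.2, 4.5 or 7.4 at 37 °C for 1 h; prodrug disappearance followed by LC–MS/MS as % remaining.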

[8] = Metabolic stability in mouse plasma assessed as compound remaining at 10 uM measured after 1 hrs by LC-MS analysis; format: ADME, cell-free
Method in brief: (§3)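 Prodrugs (10 μM) spiked into mouse or human plasma, shaken at 37 °C; samples at 0 and 60 min quenched in cold acetonitrile with losartan internal standard, centrifuged, diluted, run by LC-HRMS; % remaining from analyte/IS peak-area ratio.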

[9] = Prodrug conversion in C57BL6 mouse skin assessed as itaconic acid AUC (0 to t) at 100 mg/kg, po measured after 24 hrs by LC-MS/MS analysis; format: ADME, organism-based, Skin of body; settings: in vivo
[10] = Prodrug conversion in C57BL6 mouse skin assessed as itaconic acid Cmax at 100 mg/kg, po measured after 24 hrs by LC-MS/MS analysis; format: ADME, organism-based, Skin of body; settings: in vivo; method in brief: as §1
[11] = Chemical stability in pH 1.2 assessed as compound remaining at 10 uM measured after 1 hrs by LC-MS/MS analysis; format: physicochemical; settings: buffer, pH 1.2, 1 h; method in brief: as §2
[12] = Prodrug conversion in C57BL6 mouse plasma assessed as itaconic acid AUC (0 to t) at 100 mg/kg, po measured after 24 hrs by LC-MS/MS analysis; format: ADME, organism-based; settings: in vivo
[13] = Cytotoxicity against NHEK cells assessed as cell viability at 100 uM measured after 8 hrs by CellTiter-Glo assay relative to control; format: toxicity, cell-based; settings: human
Method in brief: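 Primary normal human epidermal keratinocytes, expanded and seeded, exposed to 1, 10, 30 or 100 μM for 8 h; viability by CellTiter-Glo luminescence as % viable.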

[14] = Prodrug conversion in C57BL6 mouse skin assessed as itaconic acid Tmax at 100 mg/kg, po measured after 24 hrs by LC-MS/MS analysis; format: ADME, organism-based, Skin of body; settings: in vivo; method in brief: as §1
[15] = Prodrug conversion in C57BL6 mouse skin assessed as itaconic acid half life at 100 mg/kg, po measured after 24 hrs by LC-MS/MS analysis; format: ADME, organism-based, Skin of body; settings: in vivo; method in brief: as §1
[16] = Immunomodulatory activity in NHEK cells assessed as inhibition of Poly(I:C)/IFN-gamma induced IL-1 beta expression at >= 10 uM by TaqMan RTPCR analysis relative to control; format: functional, Homo sapiens; set-up: scale not given: the % may be the effect or the level left
Method in brief: (§4)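 Primary human keratinocytes seeded, held overnight at 37 °C, 5% CO2, then stimulated with Poly(I:C) 50 μg/mL plus IFNγ 5 ng/mL, with or without prodrug at 1, 10, 30 or 100 μM; gene induction measured at 8 h.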

[17] = Metabolic stability in human plasma assessed as compound remaining at 10 uM measured after 1 hrs by LC-MS analysis; format: ADME, cell-free; method in brief: as §3
[18] = Immunomodulatory activity in NHEK cells assessed as inhibition of IFN-gamma induced CXCL11 expression at 30 to 100 uM by TaqMan RTPCR analysis relative to control; format: functional, Homo sapiens; settings: dose 30-100 µM; method in brief: as §4
[19] = Prodrug conversion in C57BL6 mouse plasma assessed as itaconic acid half life at 100 mg/kg, po measured after 24 hrs by LC-MS/MS analysis; format: ADME, organism-based; settings: in vivo; method in brief: as §1
[20] = Chemical stability in pH 4.5 assessed as compound remaining at 10 uM measured after 1 hrs by LC-MS/MS analysis; format: physicochemical; settings: buffer, pH 4.5, 1 h; method in brief: as §2
NHEK [21] = experiment: Effect on TLR3 mRNA expression in NHEK cells at 500 uM preincubated for 2 days and measured after 24 hrs by TaqMan RTPCR analysis; format: functional, cell-based; settings: Homo sapiens, time 2.0 day
NHEK [22] = experiment: Effect on IL-6 expression in NHEK cells at 500 uM preincubated for 2 days and measured after 24 hrs by TaqMan RTPCR analysis; format: functional, cell-based; settings: Homo sapiens, time 2.0 day

Row | SMILES | Stability [2] | Stability [3] | permeability [6] | Stability [7] | Stability [8] | Stability [11] | Stability [17] | Stability [20] | other results
1 | C=C(CC(=O)OCOC(=O)OC(C)C)C(=O)OCOC(=O)OC(C)C | 2.5% | 1.1% | 35.9 10^-6 cm/s | 47% | 0% | 104% | 0% | – | Tmax [1]: 0.25 h; Cmax [4]: 83.8 µM; inhibition at 100 µM [5]: > 90%; AUCt [9]: 173 nmol·h/g; Cmax [10]: 65.9 nmol/g; AUCt [12]: 108 µM·h; Activity [13]: > 80%; Tmax [14]: 1 h; t1/2 [15]: 3.32 h; Activity [16]: >50%; inhibition (INH) [18]: >50%; t1/2 [19]: 1.42 h
2 | C=C(CC(=O)OC)C(=O)OCCCOCCCCCCCCCCCCCCCC | 67% | 94% | – | 75% | 44% | 103% | 32% | 108% | –
3 | C=C(CC(=O)OC)C(=O)O | – | – | – | – | – | – | – | – | Activity (NHEK [21]): inactive; Activity (NHEK [22]): inactive
4 | C=C(CC(=O)OCOC(=O)C(C)(C)C)C(=O)OC | 0% | 9.4% | 35.2 10^-6 cm/s | 86% | 0% | 101% | 0% | 104% | –
5 | C=C(CC(=O)OCOC(=O)OC(C)C)C(=O)O | 4.9% | 29% | – | 44% | 0% | 104% | 53% | 79% | –
6 | C=C(CC(=O)OCCCOCCCCCCCCCCCCCCCC)C(=O)OC | 61% | 101% | – | 97% | 89% | 109% | 90% | 98% | –
7 | C=C(CC(=O)OCOC(=O)C(C)(C)C)C(=O)O | 14% | 40% | 0.08 10^-6 cm/s | 22% | 3% | 100% | 83% | 74% | –
8 | C=C(CC(=O)OCCCOCCCCCCCCCCCCCCCC)C(=O)O | 100% | 87% | 3.2 10^-6 cm/s | 65% | 92% | 91% | 68% | 90% | –
9 | C=C(CC(=O)OCc1oc(=O)oc1C)C(=O)O | 74% | 93% | – | 0% | 20% | 109% | 0% | 88% | –
